Usually MIC stands for the lowest concentration found to suppress growth.

Series [1] in a line: Solubility in aqueous solution. Particulars: buffer. The class given is physicochemical.
For series [2], the system named is Staphylococcus aureus. The series can be described thus: Antimicrobial activity against methicillin-resistant Staphylococcus aureus NRS100 by micro-dilution method. The class given is functional. The procedure, abridged: (§1)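 Broth microdilution MIC in cation-adjusted Mueller-Hinton II medium supplemented with 1% Tween-80 (CAMHB-T), needed to disperse the farnesol-type compounds. Compounds tested from 2 to 2048 μg/mL.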
A general note: In broth dilution the organism is exposed to a series of concentrations in liquid medium.

The subject of series [3] is Staphylococcus aureus. Nature of the series: Antimicrobial activity against methicillin-resistant Staphylococcus aureus NRS123 by micro-dilution method. The class given is functional. The procedure, abridged: as §1
Series [4] has as its system Staphylococcus aureus. The series can be described thus: Antimicrobial activity against methicillin-resistant Staphylococcus aureus NRS70 by micro-dilution method. The class given is functional. The procedure, abridged:
as §1

Series [5] relates to Staphylococcus aureus. The series can be described thus: Antimicrobial activity against methicillin-susceptible Staphylococcus aureus ATCC 29213 by micro-dilution method. The class given is functional. The procedure, abridged: as §1
The subject of series [6] is Staphylococcus aureus. The series can be described thus: Potentiation of ampicillin-induced antimicrobial activity against methicillin-susceptible Staphylococcus aureus ATCC 29213 at 256 ug/ml (reference value: ampicillin alone MIC = 0.5 ug/ml). The class given is functional.
Series [7] relates to Staphylococcus aureus. Nature of the series: Potentiation of ampicillin-induced antimicrobial activity against methicillin-susceptible Staphylococcus aureus ATCC 29213 at 256 ug/ml relative to ampicillin alone. The class given is functional.
For series [8], the system named is Staphylococcus aureus. The series can be described thus: Potentiation of ampicillin-induced antimicrobial activity against methicillin-resistant Staphylococcus aureus NRS100 at 256 ug/ml (reference value: ampicillin alone MIC = 16 ug/ml). The class given is functional.
In series [9] the test system is Staphylococcus aureus. The series can be described thus: Potentiation of ampicillin-induced antimicrobial activity against methicillin-resistant Staphylococcus aureus NRS100 at 256 ug/ml relative to ampicillin alone. The class given is functional.
Series [10] relates to Staphylococcus aureus. The series can be described thus: Potentiation of ampicillin-induced antimicrobial activity against methicillin-resistant Staphylococcus aureus NRS70 at 256 ug/ml (reference value: ampicillin alone MIC = 16 ug/ml). The class given is functional.
The test system of series [11] is Staphylococcus aureus. Nature of the series: Potentiation of ampicillin-induced antimicrobial activity against methicillin-resistant Staphylococcus aureus NRS70 at 256 ug/ml relative to ampicillin alone. The class given is functional.
For series [12], the system named is Staphylococcus aureus. Nature of the series: Potentiation of ampicillin-induced antimicrobial activity against methicillin-resistant Staphylococcus aureus NRS123 at 256 ug/ml (reference value: ampicillin alone MIC = 12 ug/ml). The class given is functional.
Series [13] deals with Staphylococcus aureus. Nature of the series: Potentiation of ampicillin-induced antimicrobial activity against methicillin-resistant Staphylococcus aureus NRS123 at 256 ug/ml relative to ampicillin alone. The class given is functional.
Series [14] concerns Staphylococcus aureus. Nature of the series: Potentiation of oxacillin-induced antimicrobial activity against methicillin-susceptible Staphylococcus aureus ATCC 29213 at 256 ug/ml (reference value: oxacillin alone MIC = 0.4 ug/ml). The class given is functional.
Series [15] relates to Staphylococcus aureus. Nature of the series: Potentiation of oxacillin-induced antimicrobial activity against methicillin-susceptible Staphylococcus aureus ATCC 29213 at 256 ug/ml relative to oxacillin alone. The class given is functional.
The test system of series [16] is Staphylococcus aureus. Nature of the series: Potentiation of oxacillin-induced antimicrobial activity against methicillin-resistant Staphylococcus aureus NRS100 at 256 ug/ml (reference value: oxacillin alone MIC = >256 ug/ml). The class given is functional.
For series [17], the system named is Staphylococcus aureus. Nature of the series: Potentiation of oxacillin-induced antimicrobial activity against methicillin-resistant Staphylococcus aureus NRS100 at 256 ug/ml relative to oxacillin alone. The class given is functional.
Series [18] relates to Staphylococcus aureus. Nature of the series: Potentiation of oxacillin-induced antimicrobial activity against methicillin-resistant Staphylococcus aureus NRS70 at 256 ug/ml (reference value: oxacillin alone MIC = 32 ug/ml). The class given is functional.
Series [19] relates to Staphylococcus aureus. Nature of the series: Potentiation of oxacillin-induced antimicrobial activity against methicillin-resistant Staphylococcus aureus NRS70 at 256 ug/ml relative to oxacillin alone. The class given is functional.
Series [20] has as its system Staphylococcus aureus. The series can be described thus: Potentiation of oxacillin-induced antimicrobial activity against methicillin-resistant Staphylococcus aureus NRS123 at 256 ug/ml (reference value: oxacillin alone MIC = 24 ug/ml). The class given is functional.
The subject of series [21] is Staphylococcus aureus. The series can be described thus: Potentiation of oxacillin-induced antimicrobial activity against methicillin-resistant Staphylococcus aureus NRS123 at 256 ug/ml relative to oxacillin alone. The class given is functional.
Series [22] concerns Staphylococcus aureus. The series can be described thus: Potentiation of oxacillin-induced antimicrobial activity against methicillin-resistant Staphylococcus aureus NRS70 at 256 ug/ml by checkerboard assay. The class given is functional. The procedure, abridged:
(§2)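 Checkerboard combination of oxacillin with the farnesol-type compound. Synergy scored by the fractional inhibitory concentration index (FICI).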

Series [23] has as its system Staphylococcus aureus. The series can be described thus: Potentiation of oxacillin-induced antimicrobial activity against methicillin-resistant Staphylococcus aureus NRS100 at 256 ug/ml by checkerboard assay. The class given is functional. An outline of the steps: as §2

In brackets after ≈: the same amount, converted by molar mass. Where only a bound is given, the exact number is not on record here.

For the molecule `CC(C)=CCC/C(C)=C/CC/C(C)=C/CNP(O)(O)=S`, the solubility result in [1] is listed as “Soluble”. For the same molecule, the MIC came to 512 µg/mL (≈ 1610 µM) in the series with Staphylococcus aureus [2]; 512 µg/mL (≈ 1610 µM) against Staphylococcus aureus [3]; 512 µg/mL (≈ 1610 µM) with Staphylococcus aureus [4]; 512 µg/mL (≈ 1610 µM) with Staphylococcus aureus [5]; 0.5 µg/mL with Staphylococcus aureus [6]; 3 µg/mL in the series on Staphylococcus aureus [8]. In addition, the MIC in the series on Staphylococcus aureus [10] was 6 µg/mL; in the series with Staphylococcus aureus [12], 8 µg/mL; with Staphylococcus aureus [14], 0.4 µg/mL; in the series on Staphylococcus aureus [16] it was 2 µg/mL; in the series on Staphylococcus aureus [18], 1 µg/mL; with Staphylococcus aureus [20], 16 µg/mL. For the same molecule, the “fold change (FC)” value in the series on Staphylococcus aureus [7] is given as 1; in the series on Staphylococcus aureus [9] it was 5.3; in the series on Staphylococcus aureus [11] it was 2.7; with Staphylococcus aureus [13] it was 1.5; with Staphylococcus aureus [15], 1; with Staphylococcus aureus [17], greater than 128. Moreover, the “fold change (FC)” value in the series with Staphylococcus aureus [19] came out at 32; in the series with Staphylococcus aureus [21] it was 1.5. In addition, the “fractional inhibitory concentration index (FICI)” value with Staphylococcus aureus [22] and in the series on Staphylococcus aureus [23] was 0.53 - 1.13 in each case.

The values above are taken from ChEMBL document CHEMBL4184251, “Potentiation of the activity of β-lactam antibiotics by farnesol and its derivatives” (Bioorg Med Chem Lett, 2018).
